Laboratory results: ChEMBL document CHEMBL4196009, “Novel vitexin-inspired scaffold against leukemia” (Eur J Med Chem, 2018)
The source made the active and inactive calls. No cut-off for these calls is given here.

Legend:
KOPN-8 [1] = experiment: Cell cycle arrest in human KOPN8 cells assessed as accumulation at G0/G1 phase at 10 uM after 24 hrs by propidium iodide staining-based flow cytometry (reference value: 24.77%); format: functional
Summary of the method: (§1)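 KOPN-8 cells treated 24 h alongside a DMSO vehicle and a staurosporine (2.0 µM) positive control. Apoptosis was scored by FITC Annexin V / propidium iodide flow cytometry with quadrant gating (early, late apoptotic). DNA content was measured by PI staining to give the percentage of cells in G0/G1, S and G2/M. Groups were compared by t-test; error bars are SD.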

[2] = molecular target: T1, Retinoblastoma-associated protein (Homo sapiens) (UniProt P06400); experiment: Inhibition of Rb phosphorylation in human KOPN8 cells assessed as ratio of phosphorylated Rb to total Rb levels at 30 uM pre-treated with NAC for 1 hr and measured after 3 hrs by Western blot analysis relative to control; format: cell-based
T1 sequence (whole entry): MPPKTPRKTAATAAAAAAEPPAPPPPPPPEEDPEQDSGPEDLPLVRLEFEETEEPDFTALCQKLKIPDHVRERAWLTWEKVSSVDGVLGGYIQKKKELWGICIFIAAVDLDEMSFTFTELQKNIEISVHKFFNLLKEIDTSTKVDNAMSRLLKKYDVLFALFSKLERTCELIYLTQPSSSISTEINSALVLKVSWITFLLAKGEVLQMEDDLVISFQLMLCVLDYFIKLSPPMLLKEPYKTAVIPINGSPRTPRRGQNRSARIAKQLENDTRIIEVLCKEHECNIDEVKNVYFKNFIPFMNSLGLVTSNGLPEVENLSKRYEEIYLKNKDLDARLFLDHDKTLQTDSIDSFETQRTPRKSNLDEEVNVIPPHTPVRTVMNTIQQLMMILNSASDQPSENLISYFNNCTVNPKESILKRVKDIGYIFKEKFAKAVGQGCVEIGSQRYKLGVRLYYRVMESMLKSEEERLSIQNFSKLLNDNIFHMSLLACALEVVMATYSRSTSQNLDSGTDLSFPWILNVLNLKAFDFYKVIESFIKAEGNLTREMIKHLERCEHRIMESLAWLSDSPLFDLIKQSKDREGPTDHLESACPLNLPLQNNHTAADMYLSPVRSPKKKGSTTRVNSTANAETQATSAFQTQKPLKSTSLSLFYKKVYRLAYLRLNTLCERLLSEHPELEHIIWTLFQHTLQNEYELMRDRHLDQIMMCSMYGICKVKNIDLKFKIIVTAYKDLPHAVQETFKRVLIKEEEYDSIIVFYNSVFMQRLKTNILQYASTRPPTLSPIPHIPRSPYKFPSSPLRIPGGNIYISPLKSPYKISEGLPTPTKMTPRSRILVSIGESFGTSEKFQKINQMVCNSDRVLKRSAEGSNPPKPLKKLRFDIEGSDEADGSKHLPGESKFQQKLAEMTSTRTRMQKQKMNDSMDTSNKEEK
Summary of the method: (§2)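 KOPN-8 pre-B ALL cells were treated for 3 h and 24 h, with or without N-acetyl cysteine added to a parallel set of cells as an antioxidant/ROS quencher. Lysates were analysed by Western blot for phosphorylated Rb and total Rb. The same blots also probed PARP cleavage, Mcl-1, Ser-2-phosphorylated RNAPII CTD and cMyc.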

Homo sapiens [3] = species: Homo sapiens; experiment: Inhibition of RNA polymerase 2 C-terminal domain phosphorylation at Ser2 residue in human KOPN8 cells at 30 uM pre-treated with NAC for 1 hr and measured after 24 hrs by Western blot analysis relative to control; format: cell-based
Summary of the method: (§3)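 KOPN-8 cells were exposed to compound for 3 h and 24 h, with or without N-acetylcysteine added to a parallel set as antioxidant. Lysates were analysed by Western blot for cleaved PARP, Mcl-1, Ser-2-phosphorylated RNAPII CTD, cMyc, total Rb and pRb. Signals were compared against controls for dose-dependent change.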

[4] = molecular target: T1, Retinoblastoma-associated protein (Homo sapiens); experiment: Inhibition of Rb phosphorylation in human KOPN8 cells assessed as ratio of phosphorylated Rb to total Rb levels at 10 uM after 3 hrs by Western blot analysis relative to control; format: cell-based; summary of the method: as §2
Homo sapiens [5] = species: Homo sapiens; experiment: Inhibition of RNA polymerase 2 C-terminal domain phosphorylation at Ser2 residue in human KOPN8 cells at 30 uM after 3 hrs by Western blot analysis relative to control; format: cell-based; summary of the method: as §3
KOPN-8 [6] = experiment: Induction of apoptosis in human KOPN8 cells assessed as downregulation of Mcl-1 level after 3 to 24 hrs by Western blot analysis; format: functional, cell-based
Summary of the method: (§4)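 KOPN-8 cells were treated at 10–100 µM final, with or without N-acetylcysteine co-addition, for 3 h and 24 h. Lysates were analysed by Western blot for PARP cleavage, Mcl-1, phospho-Ser2 RNAPII CTD, c-Myc, total Rb and pRb. Levels are relative to the vehicle control.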

KOPN-8 [7] = experiment: Effect on c-Myc expression in human KOPN8 cells at 100 uM after 24 hrs by Western blot analysis relative to control; format: functional; summary of the method: as §4
Homo sapiens [8] = species: Homo sapiens; experiment: Inhibition of RNA polymerase 2 C-terminal domain phosphorylation at Ser2 residue in human KOPN8 cells after 24 hrs by Western blot analysis; format: cell-based; summary of the method: as §3
KOPN-8 [9] = experiment: Induction of apoptosis in human KOPN8 cells assessed as upregulation of cleaved PARP level at 100 uM pre-treated with NAC for 1 hr and measured after 24 hrs by Western blot analysis; format: functional, cell-based; summary of the method: as §3
KOPN-8 [10] = experiment: Induction of apoptosis in human KOPN8 cells assessed as effect on Mcl-1 level at 100 uM pre-treated with NAC for 1 hr and measured after 24 hrs by Western blot analysis relative to control; format: functional; summary of the method: as §3
KOPN-8 [11] = experiment: Cell cycle arrest in human KOPN8 cells assessed as accumulation at G2/M phase at 10 uM after 24 hrs by propidium iodide staining-based flow cytometry (reference value: 9.67%); format: functional; summary of the method: as §1
KOPN-8 [12] = experiment: Effect on c-Myc expression in human KOPN8 cells at 100 uM pre-treated with NAC for 1 hr and measured after 3 hrs by Western blot analysis relative to control; format: functional
Homo sapiens [13] = species: Homo sapiens; experiment: Inhibition of RNA polymerase 2 C-terminal domain phosphorylation at Ser2 residue in human KOPN8 cells at 0.5 uM after 3 hrs by Western blot analysis relative to control; format: cell-based; summary of the method: as §3
MDA-MB-231 = experiment: Cell cycle arrest in human MDA-MB-231 cells assessed as accumulation at S phase at 5 uM after 24 hrs by propidium iodide staining-based flow cytometry (reference value: 20.15%); format: functional
KOPN-8 [14] = experiment: Induction of apoptosis in human KOPN8 cells assessed as effect on Mcl-1 level at 0.5 uM after 24 hrs by Western blot analysis relative to control; format: functional

Structure (SMILES)	Activity (KOPN-8 [1]) [%]	fold change (FC) [2]	fold change (FC) (Homo sapiens [3])	fold change (FC) [4]	fold change (FC) (Homo sapiens [5])	Activity (KOPN-8 [6])	fold change (FC) (KOPN-8 [7])	inhibition (Homo sapiens [8])	Activity (KOPN-8 [9])	fold change (FC) (KOPN-8 [10])	Activity (KOPN-8 [11]) [%]	fold change (FC) (KOPN-8 [12])	fold change (FC) (Homo sapiens [13])	Activity (MDA-MB-231) [%]	fold change (FC) (KOPN-8 [14])
COc1ccc(-c2c(I)c(=O)c3c(OC)cc(OC)cc3n2S(=O)(=O)c2ccc(OC)cc2)cc1	47.22	1	0.7	1	1	Dose-dependent effect	0.1	Dose-dependent effect	Active	0.2	27.12	0.5	–	–	–
CN(C)C(=O)c1cc2cnc(Nc3ccc(N4CCNCC4)cn3)nc2n1C1CCCC1 [RIBOCICLIB]	–	–	–	–	–	–	–	–	–	–	–	–	0.8	4.64	1.1
